Assay outcomes deposited in PubChem by several laboratories.
APJ ag = agonists of human apelin receptor APJ, primary screen, CHO-K1 cells, PathHunter beta-arrestin, luminescence | P35414 | 0% DMSO wells, 100% apelin | activation, % at 20 µM | 330,000 tested, 0.11% active;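 active = activation more than six SD over the plate average, tested at 20 µM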;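 also: 0% = DMSO alone and 100% = apelin-13 at 10 nM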
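Test system: CHO-K1 APJ beta-arrestin complementation cell line. Amount: cell density 1000 per well. Controls: DMSO negative, 10 nM Apelin-13 positive. Signal: luminescent beta-gal fragment complementation, chemiluminescent substrate. Read-out basis: agonist-driven arrestin binding to APJ. Timing: compound stimulation 90 min at 25 °C, detection 60 min.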
APJ antagonist = antagonists of human apelin receptor APJ, primary screen, CHO-K1 cells, beta-arrestin complementation, luminescence | P35414 | inhibition, % at 20 µM | 330,000 tested, 0.32% active;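 active = inhibition above about 40% at 20 µM, limit read from the data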;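 also: cells challenged with 10 nM apelin-13 agonist together with compound; plate controls were apelin-13 plus DMSO wells for no effect and DMSO wells lacking apelin-13 for full effect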
CCR6 antagonist = CCR6 receptor antagonists, primary screen, cell-based, CHO-K1, luminescence, beta-arrestin, uHTS. CHO-K1 CCR6 PathHunter beta-arrestin, CCL20-stimulated. C-C chemokine receptor type 6 (Homo sapiens), P51684. 340,000 tested, 0.49% active. inhibition, % at 20 µM;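 active = compounds whose inhibition of the agonist-driven luminescence signal at 20 µM reaches about 50%, limit read from the data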;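 also: cells stimulated with CCL20 at 14 nM final; plate controls were DMSO with CCL20 for no effect and DMSO without agonist for full effect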
Target sequence (P51684 whole entry, looked up): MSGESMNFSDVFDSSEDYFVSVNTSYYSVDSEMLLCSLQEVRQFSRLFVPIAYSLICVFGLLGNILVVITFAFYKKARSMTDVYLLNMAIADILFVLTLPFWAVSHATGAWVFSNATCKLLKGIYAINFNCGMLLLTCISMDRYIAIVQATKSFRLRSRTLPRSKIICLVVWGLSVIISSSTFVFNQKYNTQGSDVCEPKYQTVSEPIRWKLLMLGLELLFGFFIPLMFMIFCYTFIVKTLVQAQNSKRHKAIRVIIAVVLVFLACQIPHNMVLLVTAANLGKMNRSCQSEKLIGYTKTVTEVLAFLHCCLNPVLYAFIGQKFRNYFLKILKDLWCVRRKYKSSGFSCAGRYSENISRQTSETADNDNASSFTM
FXN GAA850 act = FXN promoter activators, primary screen, cell-based, luciferase luminescence, HEK293 lucGAA850. HEK293 lucGAA850 FXN promoter luciferase reporter, 24 h; percent of 10 µM SAHA response. activation, % at 6 µM. 360,000 tested, 0.56% active;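 active = activation above the average of all compounds screened plus 3 SD, cutoff fixed separately per campaign, cut at about 7.5% in these data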;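 also: 0% = DMSO wells and 100% = 10 µM SAHA wells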
EBI2 antag = EBI2 receptor antagonists, beta-arrestin recruitment, primary screen, cell-based, luminescence, 7a,25-OHC stimulation, uHTS; G-protein coupled receptor 183 (Homo sapiens), P32249; 7a,25-OHC stimulated; inhibition, % at 5 µM; 360,000 tested, 0.81% active; in the data active = inhibition above about 38%;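 also: enzyme fragment complementation signal reports receptor beta-arrestin coupling in cells; 0% = agonist plus DMSO wells and 100% = wells without agonist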
CXCR6 block = CXCR6 receptor inhibitors, primary screen, cell-based, beta-arrestin, luminescence, CHO-K1 PathHunter, 1536-well. inhibition, % at 20 µM. C-X-C chemokine receptor type 6 (Homo sapiens), O00574. 360,000 tested, 0.36% active; in the data active = inhibition above about 34%, passing the limit was not always enough;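 also: antagonist mode with CXCL16 agonist at 10 nM final; 0% = 10 nM CXCL16 with DMSO and 100% = unstimulated wells without agonist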
EBI2 antag conf = EBI2 antagonist hit retest, beta-arrestin, confirmation, cell-based, single concentration, luminescence, 7a,25-OHC stimulation; 7a,25-OHC antagonism; 2,400 tested, 29% active; inhibition, % at 5 µM; AID 651997, 2013; shares compounds with EBI2 antag;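 active = inhibition of at least 50%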
EBI2 ag = EBI2 agonist activity of antagonist hits, confirmation, counter-screen for EBI2 antagonist project, cell-based, single concentration, agonist mode, luminescence; shares compounds with EBI2 antag; EBI2-expressing cells, 60 min; 0% vehicle, 100% 7α,25-dihydroxycholesterol control; activation, % at 5 µM; 2,400 tested, under 10 active;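 active = activation of at least 50%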
bGal counter = E. coli beta-galactosidase enzyme inhibition, confirmation, counter-screen for EBI2 antagonist project, biochemical, luminescence, single concentration; purified beta-galactosidase, luminescent Galacton Star, 15 min; 2,400 tested, 1% active; inhibition, % at 5 µM; shares compounds with EBI2 antag;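 active = replicate-average signal at least 3 plate SD below neutral wells, shown as high inhibition, flagging enzyme-inhibiting false positives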;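 also: 0% = DMSO wells with enzyme and 100% = wells lacking enzyme; higher means stronger loss of beta-gal luminescence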
* = called active by the depositor; ! = not active in a repeat. Hits are enriched below; roughly 2% of the tested compounds scored in any of these assays.

Results for C=CCNc1nnnc2c1sc1nc(N3CCOCC3)c3c(c12)CCCC3 ?
APJ ag: -4; APJ antagonist: 5; CCR6 antagonist: 8; FXN GAA850 act: 1; EBI2 antag: 52*; CXCR6 block: -5; EBI2 antag conf: 19; EBI2 ag: 0; bGal counter: 2

How did O=C(NNc1ccc(C2CCCCC2)cc1)C(O)(c1ccccc1)c1cccs1 (centres undefined) do in these assays?
APJ ag: -9; APJ antagonist: 31; CCR6 antagonist: 24; FXN GAA850 act: 1; EBI2 antag: 41*; CXCR6 block: -8; EBI2 antag conf: 36; EBI2 ag: 0; bGal counter: 8

Results for Cc1cc2c(C)nc(N/N=C/c3ccc(F)cc3)nc2o1 ?
APJ ag: -1; APJ antagonist: 9; CCR6 antagonist: 4; FXN GAA850 act: 3; EBI2 antag: -6; CXCR6 block: 0

How did CCc1ccc(OCC(O)CN2CCC(CN3C(=O)c4cccc5cccc(c45)C3=O)CC2)cc1 (centres undefined) do in these assays?
APJ ag: 4; APJ antagonist: -14; CCR6 antagonist: -4; FXN GAA850 act: 1; EBI2 antag: 60*; CXCR6 block: -23; EBI2 antag conf: 24; EBI2 ag: 0; bGal counter: 2

What do the screens show for `CC1CCN(C(=O)c2cc3c(ccc4ccccc43)o2)CC1`?
APJ ag: -6; APJ antagonist: -20; CCR6 antagonist: 31; FXN GAA850 act: 2; EBI2 antag: 82*; CXCR6 block: 5; EBI2 antag conf: 62*; EBI2 ag: 0; bGal counter: -5

How did CC(=O)NC(c1ccc(F)c(F)c1)c1nc(-c2ccccc2)cs1 (centres undefined) do in these assays?
FXN GAA850 act: 0; EBI2 antag: -12; CXCR6 block: 0

Results for CC(=O)c1ccc(OC(=O)/C=C/c2ccccc2)cc1 ?
APJ ag: -2; APJ antagonist: 19; CCR6 antagonist: 3; FXN GAA850 act: 0; EBI2 antag: 7; CXCR6 block: 7

Results for O=C(NCCc1ccc(Cl)cc1)C1CCN(S(=O)(=O)N2CCCCC2)CC1 ?
APJ ag: -5; APJ antagonist: -28; CCR6 antagonist: 17; FXN GAA850 act: -1; EBI2 antag: 44*; CXCR6 block: 0; EBI2 antag conf: 14; EBI2 ag: 0; bGal counter: 6

What do the screens show for `COc1cccc(CN2CCN(C(=O)c3ccc(-c4ccccc4)cc3)CC2)c1OC`?
APJ ag: -4; APJ antagonist: 0; CCR6 antagonist: 8; FXN GAA850 act: 2; EBI2 antag: 65*; CXCR6 block: -2; EBI2 antag conf: 44; EBI2 ag: 0; bGal counter: 10

What do the screens show for `COc1ccc(C(c2nnnn2Cc2ccccc2)N2CCN(C/C=C/c3ccccc3)CC2)cc1` (centres undefined)?
EBI2 antag: 50*; CXCR6 block: 16; EBI2 antag conf: 20; EBI2 ag: 1; bGal counter: -14

How did C#CCOCCOCCOCCNc1nc(N2CCN(C(=O)CCCCCCCCCCNC(=O)[C@H](CCCCN)n3cc(CCO)nn3)CC2)nc(N2CCN(C(=O)CCCCCCCCCCNC(=O)[C@H](CCCN=C(N)N)n3cc(C[C@@H](C)CC)nn3)CC2)n1 do in these assays?
APJ ag: -1; APJ antagonist: 26; CCR6 antagonist: -29; FXN GAA850 act: 0; EBI2 antag: -3; CXCR6 block: 26

What do the screens show for `O=C1C=C(c2ccc3ccccc3c2)C[C@@H](c2ccc(Cl)cc2)C1`?
APJ ag: -5; APJ antagonist: 3; CCR6 antagonist: 16; FXN GAA850 act: 0; EBI2 antag: 74*; CXCR6 block: 3; EBI2 antag conf: 70*; EBI2 ag: -1; bGal counter: -5

What do the screens show for `O=C(c1ccc2c(c1)OCO2)N1CCN(c2ccc(C(F)(F)F)cn2)CC1`?
APJ ag: -2; APJ antagonist: -6; CCR6 antagonist: 11; FXN GAA850 act: 1; EBI2 antag: -7; CXCR6 block: -4

How did O=c1c2ccccc2n(Cc2ccccc2F)c(=O)n1Cc1ccccc1F do in these assays?
APJ ag: -5; APJ antagonist: 14; CCR6 antagonist: 22; FXN GAA850 act: 4; EBI2 antag: 54*; CXCR6 block: 16; EBI2 antag conf: 17; EBI2 ag: 1; bGal counter: 11

How did O=[N+]([O-])c1ccc(-c2cnc(SCc3ccccc3Cl)[nH]2)cc1 do in these assays?
APJ ag: -6; APJ antagonist: 2; CCR6 antagonist: 26; FXN GAA850 act: 7; EBI2 antag: 28; CXCR6 block: -4

Results for COc1ccc(-c2cn(Cc3ccc(C(=O)NCc4ccc(C)cc4)cc3)c(C(C)N)n2)cc1 (centres undefined) ?
APJ ag: -2; APJ antagonist: 9; CCR6 antagonist: -10; FXN GAA850 act: 0; EBI2 antag: 54*; CXCR6 block: 8; EBI2 antag conf: 5; EBI2 ag: 1; bGal counter: -2

Results for CN(c1ccccc1)S(=O)(=O)c1ccc(Cl)c(C(=O)OCC(=O)c2c(N)n(C)c(=O)n(C)c2=O)c1 ?
CCR6 antagonist: 20; FXN GAA850 act: 1; EBI2 antag: 11; CXCR6 block: 8

What do the screens show for `CCN(C[C@H]1N[C@@](CC)(C(=O)OC)[C@H]2C(=O)N(Cc3ccccc3)C(=O)[C@@H]12)C(=O)COC`?
APJ ag: -2; APJ antagonist: 0; CCR6 antagonist: -1; FXN GAA850 act: -2; EBI2 antag: -3; CXCR6 block: -8

Results for C=CCN(Cc1cccs1)C(=O)COc1ccc2c(c1)OCO2 ?
APJ ag: -6; APJ antagonist: 15; CCR6 antagonist: 11; FXN GAA850 act: 3; EBI2 antag: 5; CXCR6 block: -3

What do the screens show for `CCN(CC)C(=O)c1cccc(-c2csc(C(C)(O)c3ccncc3)n2)c1` (centres undefined)?
FXN GAA850 act: -2; EBI2 antag: 4; CXCR6 block: -3
